In ChEMBL document CHEMBL5113539, “Dihydromaniwamycin E, a Heat-Shock Metabolite from Thermotolerant Streptomyces sp. JA74, Exhibiting Antiviral Activity against Influenza and SARS-CoV-2 Viruses” (J Nat Prod, 2022):

Tests used:
[1] = Cytotoxicity against human 293TA cells assessed as reduction in cell viability after 2 to 3 days by MTT assay; format: toxicity, cell-based; conditions: time 2-3 day
Influenza A virus = experiment: Antiviral activity against influenza A virus A/Puerto Rico/8/34 (H1N1) infected in dog MDCK cells assessed as inhibition of viral cytopathic effect incubated for 48 hrs by crystal violet staining based plaque assay; format: functional, organism-based
How it was run: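 MDCK cells were grown in MEM with 10% FBS at 37 °C and 5% CO2. Compound was premixed with A/PR/8/34 (H1N1) containing 50–200 pfu for 30 min at room temperature. The mixture was adsorbed onto an MDCK monolayer for 30 min at 37 °C, washed, and incubated 2 days. Plaques were counted after crystal violet staining, and IC50 was taken from a logit–log plot.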

Vero C1008 = experiment: Cytotoxicity against African green monkey VeroE6T cells assessed as reduction in cell viability after 2 to 3 days by MTT assay; format: toxicity, cell-based; conditions: chlorocebus sabaeus, time 2-3 day
SARS-CoV-2 [2] = experiment: Antiviral activity against SARS-CoV-2 infected in human 293TA cells assessed as reduction in cytopathic effect after 2 to 3 days by MTT assay; format: functional, organism-based; conditions: Severe acute respiratory syndrome coronavirus 2, 293TA
SARS-CoV-2 [3] = experiment: Antiviral activity against SARS-CoV-2 infected in African green monkey VeroE6T cells assessed as reduction in cytopathic effect after 2 to 3 days by MTT assay; format: functional, organism-based, Vero E6; conditions: Severe acute respiratory syndrome coronavirus 2, Vero C1008

With `CCCCCC/[N+]([O-])=N/[C@H](C)[C@H](C)O` the Activity [1] was “Non-Toxic”, the IC50 (Influenza A virus) was 25.7 µM and the Activity (Vero C1008) was “Non-Toxic”. The IC50 (SARS-CoV-2 [2]) was 19.7 µM.

In the case of `CCCC/C=C/[N+]([O-])=N/[C@H](C)[C@H](C)O`, the Activity [1] is reported as “Non-Toxic”, the IC50 (SARS-CoV-2 [3]) is reported as 16.4 µM and the IC50 (Influenza A virus) is reported as 63.2 µM. For the same molecule, the Activity (Vero C1008) was “Non-Toxic” and the IC50 (SARS-CoV-2 [2]) was 9.7 µM.

Molecule `CCC(CC)COC(=O)[C@H](C)N[P@](=O)(OC[C@H]1O[C@@](C#N)(c2ccc3c(N)ncnn23)[C@H](O)[C@@H]1O)Oc1ccccc1` [REMDESIVIR] has an IC50 (SARS-CoV-2 [3]) of 0.9 µM.
